In the array DNA melting data of Ke et al. (doi:10.1101/2024.01.08.574731):

What was measured:
[1] = folding enthalpy; higher = less favourable; fluorescence melt of hairpins on a sequencing array, two-state fit; details: sodium 0.088 M
Summary of the method: (§1)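 Folding enthalpy and melting temperature were estimated with bootstrapped two-state fits and combined across four replicates by inverse-variance weighting, with fitted temperatures raised by 9.35 °C to match UV melts. The data were Cy3 fluorescence of library hairpins, with annealed Cy3 and quencher oligos, on a sequenced MiSeq flow cell in 50 mM Na-HEPES pH 8.0, 25 mM NaCl, imaged in 2.5 °C steps up to 60 °C and normalised to pre-quench Cy3 and control constructs.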

[2] = melting temperature; fluorescence melt of hairpins on a sequencing array, two-state fit, raised by 9.35 °C to match UV melts; details: sodium 0.088 M
Summary of the method: as §1

Row | Sequence | folding enthalpy [1] | Tm [2]
1 | GGACCTGGAAACGGGTTC (.(((.(....).))).) | -26.6 kcal/mol | 38.6 °C
2 | GGATAACGAAAGTTTTCC (((.(((....))).))) | -27.6 kcal/mol | 43.7 °C
3 | GCTCGCCGAAAGGCAAGC (((.(((....))).))) | -29.1 kcal/mol | 54.7 °C
4 | GCGAGGAATCGC ((((....)))) | -20.5 kcal/mol | 54.6 °C
5 | GACACGACGAAAGTCGTC (((..(((....)))))) | -6.1 kcal/mol | 34.4 °C
6 | GATCAGCATCTGATC ((((((...)))))) | -34.2 kcal/mol | 46.7 °C
7 | GATCGCGGTTGCGATC ((((((....)))))) | -25.1 kcal/mol | 68.9 °C
8 | GATCATAACCATGATC ((((((....)))))) | -35.7 kcal/mol | 47.4 °C
9 | GTCCTGGAAACAGGAC ((((((....)))))) | -38.6 kcal/mol | 63 °C
10 | GCGTTTGGAAACAAACGC (((((((....))))))) | -41.4 kcal/mol | 67.7 °C
11 | GATGCCGAAAGGCGTATC ((((((....)))..))) | -11.5 kcal/mol | 36.4 °C
12 | GCGTCAACGAAAGTTCGC (((..(((....)))))) | -27.6 kcal/mol | 45 °C
13 | GATGCACCGAAAGGTATC (((..(((....)))))) | -9.42 kcal/mol | 29 °C
14 | GTAGTGGGAAACCATTGC (.(.(((....))).).) | -10.3 kcal/mol | 24.3 °C
15 | GTTCGCCGAAAGGCTAAC (((.(((....))).))) | -19.6 kcal/mol | 44.7 °C
16 | GTCAGCGAAAGCTTGGAC ((((((....)))..))) | -13.9 kcal/mol | 38.2 °C
17 | GATCAGCAGCCTGATC ((((((....)))))) | -36.5 kcal/mol | 48.7 °C
18 | GTATGCGAAAGCATTAC ((((((....))).))) | -13.8 kcal/mol | 43.4 °C
19 | CGCGGAAGACTCCGCG ((((((....)))))) | -41.6 kcal/mol | 62.8 °C
20 | GCCATGCGAAAGCTTAGC ((.(.((....)).).)) | -13.1 kcal/mol | 28 °C
21 | GTGTTAGGAAACTAGCAC (((.(((....))).))) | -31.2 kcal/mol | 42.9 °C
22 | GTATACCGAAAGGTTTAC (((.(((....))).))) | -27.5 kcal/mol | 43.3 °C
23 | GCGTCGCGAAAGCTGCGC (((..((....))..))) | -22.5 kcal/mol | 61.7 °C

Row | Sequence | folding enthalpy [1] | Tm [2]
24 | GATCGAGAGGTCGATC ((((((....)))))) | -19 kcal/mol | 50.1 °C
25 | GATCAGACTGCTGATC ((((((....)))))) | -28.1 kcal/mol | 48.3 °C
26 | GATTATGGAAACATAGTC ((.((((....)))).)) | -16.8 kcal/mol | 31.7 °C
27 | GCGTTGAAAAACGC (((((....))))) | -30.2 kcal/mol | 61.2 °C
28 | GAAACGGAAACGTTTC ((((((....)))))) | -39.8 kcal/mol | 55.3 °C
29 | GTTAGAGGAAACTCTGAC ((.((((....)))).)) | -31.4 kcal/mol | 37.1 °C
30 | GATCTACTAATAGATC ((((((....)))))) | -27.3 kcal/mol | 38.9 °C
31 | GAGTCCGGAAACAGACTC (((((.(....).))))) | -31.1 kcal/mol | 41.6 °C
32 | GATCAACCGTTTGATC ((((((....)))))) | -35.2 kcal/mol | 42.8 °C
33 | GCCTCGCGAAAGCGGAGC ((..(((....)))..)) | -13.7 kcal/mol | 50.9 °C
34 | GACGCAGGAAACCACGTC ((((..(....)..)))) | -16.3 kcal/mol | 34.9 °C
35 | GACTGCGAAAGCAACGTC ((((((....)))..))) | -15.2 kcal/mol | 38.8 °C
36 | GCGACGCGAAAGCGATGC ((..(((....)))..)) | -24.1 kcal/mol | 61.8 °C
37 | GACCAAGCGAAAGCTGTC (((..(((....)))))) | -13.5 kcal/mol | 37.2 °C
38 | GATCTGCGGCCAGATC ((((((....)))))) | -27.4 kcal/mol | 48.6 °C
39 | GTAAACTCGAAAGAGTAC (((..(((....)))))) | -11.9 kcal/mol | 31 °C
40 | GATCTGCAGGCAGATC ((((((....)))))) | -32.7 kcal/mol | 60.2 °C
41 | GACCAAGGAAACTTGGTC (((((((....))))))) | -35.8 kcal/mol | 60.5 °C
42 | GTGACCGAAAGGTCCAC ((((((....))).))) | -11.3 kcal/mol | 47.1 °C
43 | GTCTAGGAAACTAGAC ((((((....)))))) | -39.2 kcal/mol | 50.8 °C
44 | GTCGTGCGAAAGCAGGAC (((.(((....))).))) | -35.9 kcal/mol | 64.5 °C
45 | GATCGTACCACGATC ((((((...)))))) | -33.7 kcal/mol | 57.3 °C
46 | GGACATGCGAAAGCATCC (((..(((....)))))) | -10.8 kcal/mol | 28.6 °C

Row | Sequence | folding enthalpy [1] | Tm [2]
47 | GCGCCTGCGAAAGCACGC (((..(((....)))))) | -16.7 kcal/mol | 47.7 °C
48 | GATCCCGGAAACAGGATC (((((.(....).))))) | -28.8 kcal/mol | 38.8 °C
49 | GGAGGCTCGAAAGAGTCC (((..(((....)))))) | -14.4 kcal/mol | 35.8 °C
50 | GGTCGCGGAAACGTGGCC ((.(.((....)).).)) | -48.9 kcal/mol | 53.5 °C
51 | GGGTGGGCGAAAGCCCCC (((..(((....)))))) | -12 kcal/mol | 54.5 °C
52 | GTGTAACCGAAAGGTCAC (((..(((....)))))) | -22.6 kcal/mol | 43.6 °C
53 | GAAGAAGAAATTCTTC ((((((....)))))) | -18.5 kcal/mol | 38.1 °C
54 | GCGTTCGGAAACGGATGC ((.(.((....)).).)) | -33.1 kcal/mol | 44.7 °C
55 | GTGTCCGGAAACGGATAC ((.((((....)))).)) | -38.6 kcal/mol | 53.3 °C
56 | GTCTGCCGAAAGGCCGAC (((.(((....))).))) | -25.6 kcal/mol | 54.1 °C
57 | GTGAGTGGAAACGCTTAC ((.((.(....).)).)) | -16.2 kcal/mol | 33.1 °C
58 | GACTCCCGAAAGGGGTC (((.(((....)))))) | -24.9 kcal/mol | 50.8 °C
59 | GCCAACGGAAACGTCAGC ((..(((....)))..)) | -12.1 kcal/mol | 28.3 °C
60 | GTAAATACGAAAGTATAC (((..(((....)))))) | -9.48 kcal/mol | 25 °C
61 | GATCTCCCGAGAGATC ((((((....)))))) | -38.6 kcal/mol | 52.7 °C
62 | GTCGGAACGAAAGTTGAC (((..(((....)))))) | -10.8 kcal/mol | 32.7 °C
63 | GCCTTCGGAAACGAAGAC (.(((((....))))).) | -18.4 kcal/mol | 43.3 °C
64 | GGACCAGGAAACTGGCCC ((.((((....)))).)) | -35.4 kcal/mol | 52.3 °C
65 | GTCGAAGGAAACTTTGGC (.(.(((....))).).) | -22.4 kcal/mol | 29.9 °C
66 | GGCTGCTCGAAAGAGGCC (((..(((....)))))) | -19.7 kcal/mol | 43.8 °C
67 | GGTGGTCCGAAAGGAACC (((..(((....)))))) | -14.1 kcal/mol | 48.9 °C
68 | GCAAGGCGAAAGCTTCGC ((.(.((....)).).)) | -12.2 kcal/mol | 40.9 °C
69 | GTTGGTGGAAACATCGAC ((.(.((....)).).)) | -21.1 kcal/mol | 35.1 °C

Row | Sequence | folding enthalpy [1] | Tm [2]
70 | GAGTGCCCGAAAGGGCTC (((..(((....)))))) | -6.67 kcal/mol | 35.5 °C
71 | GGAACCGAAAGGTGCTCC ((((((....)))..))) | -12.5 kcal/mol | 38.8 °C
72 | GGTATGCGAAAGCAACC (((.(((....)))))) | -14.5 kcal/mol | 47.7 °C
73 | GCATCGCGAAAGCGGGGC ((..(((....)))..)) | -22.2 kcal/mol | 63.1 °C
74 | GATCACGAAAGTGGGATC ((((((....)))..))) | -15.6 kcal/mol | 38 °C
75 | GGACCCCGAAAGGGCTCC (((.(((....))).))) | -16.3 kcal/mol | 48.6 °C
76 | GATCATTTGCATGATC ((((((....)))))) | -34.4 kcal/mol | 46.4 °C
77 | GTAACTGAAAAGTTAC ((((((....)))))) | -31.4 kcal/mol | 50.9 °C
78 | GATCATGGGGATGATC ((((((....)))))) | -29.2 kcal/mol | 46.5 °C
79 | GATCAAACTTTTGATC ((((((....)))))) | -27.9 kcal/mol | 45.9 °C
80 | GGCATAGGAAACTACGCC (((.(((....))).))) | -28.2 kcal/mol | 41.1 °C
81 | GATCTAACGGTAGATC ((((((....)))))) | -38.4 kcal/mol | 40.5 °C
82 | GGGGTCGAAAGACTGCCC ((((((....)))..))) | -16.2 kcal/mol | 41.5 °C
83 | GTCGGTGCGAAAGCAGAC (((..(((....)))))) | -14.2 kcal/mol | 45.2 °C
84 | GTTGTGGGAAACCATAGC (.(.(((....))).).) | -12.7 kcal/mol | 27.6 °C
85 | GGCAGCGGAAACACCGCC (((.(.(....).).))) | -11.1 kcal/mol | 34.9 °C
86 | GCGCAGCGAAAGCTCGGC ((..(((....)))..)) | -7.59 kcal/mol | 40.3 °C
87 | GATCCACCGTGGATC ((((((...)))))) | -37.4 kcal/mol | 48.5 °C
88 | GTTTCTCGAAAGAGGAAC (((.(((....))).))) | -34.7 kcal/mol | 49.1 °C
89 | GAACCAGGAAACTGATTC (((.(((....))).))) | -20.5 kcal/mol | 32.3 °C
90 | GCTAGCTCGAAAGAGAGC (((..(((....)))))) | -12.2 kcal/mol | 30.4 °C
91 | GATCCGACTACGGATC ((((((....)))))) | -35.6 kcal/mol | 57.1 °C
92 | GCTAGGAAACTAGC (((((....))))) | -25.6 kcal/mol | 50.8 °C
